This note sets out measurements from PubChem BioAssay AID1136 (Sanford-Burnham Center for Chemical Genomics, 2008).

Hit rate of the full screen: of about 200,000 compounds, fewer than 10 were called active. A selection follows. A number with no mark means an inactive call.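 How the source made its calls: active means activation factor at least 2 at 20 µM; inactive means the rest.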

Chain of Alkaline phosphatase, tissue-nonspecific isozyme (Homo sapiens) (P05186 whole entry, looked up): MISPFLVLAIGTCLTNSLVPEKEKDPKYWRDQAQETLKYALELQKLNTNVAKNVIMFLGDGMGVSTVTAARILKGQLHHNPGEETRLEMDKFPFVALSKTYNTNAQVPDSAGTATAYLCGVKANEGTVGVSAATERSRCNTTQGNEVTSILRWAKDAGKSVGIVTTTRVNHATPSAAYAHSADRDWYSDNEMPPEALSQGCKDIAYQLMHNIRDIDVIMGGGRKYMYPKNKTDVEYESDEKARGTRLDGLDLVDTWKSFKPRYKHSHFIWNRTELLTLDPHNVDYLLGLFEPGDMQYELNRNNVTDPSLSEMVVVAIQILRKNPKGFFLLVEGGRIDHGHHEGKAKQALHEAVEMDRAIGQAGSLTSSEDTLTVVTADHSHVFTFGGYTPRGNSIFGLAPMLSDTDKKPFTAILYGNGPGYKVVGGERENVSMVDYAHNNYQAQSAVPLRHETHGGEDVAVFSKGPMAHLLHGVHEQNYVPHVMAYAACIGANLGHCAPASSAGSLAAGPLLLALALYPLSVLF

This experiment has as its target Alkaline phosphatase, tissue-nonspecific isozyme (Homo sapiens) (UniProt P05186). Put plainly: TNAP activators at high phosphate acceptor level, primary screen, biochemical, luminescence, uHTS (AID 1136). To be noted: purified TNAP, CDP-star luminescence, 1 M DEA, 30 min; at 20 µM; hits give high values; 0 = EDTA background, 1 = DMSO-only activity. An outline of the steps:
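Dosing: 20 µM single point. System: human TNAP. Amount: TNAP 1/800 final. Incubation: 30 min, room temperature. Read-out: TNAP activation factor scaled between EDTA and DMSO control wells. Signal: luminescence from CDP-star hydrolysis. Medium: 1 M DEA, pH 9.8, Mg2+, Zn2+. Control set: EDTA negative control, DMSO positive control.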
Turning to `CC(=O)N1CCc2cc(Br)cc(S(=O)(=O)CCC(=O)Nc3c(C)n(C)n(-c4ccccc4)c3=O)c21`, the activation factor is 1.

Turning to `CC1CCCN(S(=O)(=O)c2ccc(N(C(=O)c3cnccn3)C(C(=O)NC3CCCCC3)c3cccs3)cc2)C1` (configuration not stated), the activation factor was 0.9. To `COc1ccc(Cl)cc1C(=O)NNC(=S)NC(=O)/C=C/c1ccco1` belongs 1.1; to `O=c1cc(CO)oc(C(Nc2cccc([N+](=O)[O-])c2)c2ccccn2)c1O` (configuration not stated), 1.

In the case of `COc1cc([N+](=O)[O-])ccc1NC(=O)CN1CCCC1`, the activation factor was 1. To `COC(=O)c1ccc(C(NC(=O)OCc2ccccc2)/C(C)=C/[C@@H](C)C(=O)NCc2ccc(OC)c(OC)c2)cc1` (some centres not stated) belongs 1.1; to `Cc1cc(N2CCOCC2)nc(-c2ccc(Br)cc2)n1`, 1. Take `Cc1ccc(C)c2[nH]c(=O)c(CCNC(=O)c3cccs3)cc12`: the activation factor was 1. With `CCOC(=O)C(NC(C)=O)C(=O)Nc1ccc(OC)cc1` (configuration not stated), the activation factor was 1.1. To `C=CCN1C(=O)C(Cc2ccc(OCC)cc2)SC1=Nc1ccc(C(=O)O)cc1` (configuration not stated) belongs 1; to `COc1ccc(NS(=O)(=O)c2cc(NC(=O)/C=C/c3cc(OC)c(OC)c(OC)c3)ccc2N2CCCCC2)cc1`, 1; to `COc1ccc(NC(=O)c2sc(N)nc2-c2ccccc2)cc1`, 1. With `C=CCN(C(=O)c1cc(C)cc(C)c1)C1(C(=O)Nc2ccccc2)CCN(C(C)C)CC1`, the activation factor is 1.

`COc1ccc(/C(C)=N/NC(=O)CCC(=O)Nc2ccc(Cl)cc2Cl)c(OC)c1`: the activation factor is 0.9. Consider `CCn1c(COc2ccccc2)nnc1SCC(=O)NCc1ccco1`, for which the activation factor was 1. Consider `CCCCN(CC)C(=S)Nc1ccc2nc3n(c(=O)c2c1)CCCCC3`, for which the activation factor is 1. As to `O=C1CCC(CCC(=O)N2CCCC(C(=O)c3ccc(Cl)cc3)C2)=NN1` (configuration not stated), the activation factor is 1.1. Take `O=C(N/N=C/c1ccc(OCC2COCCO2)cc1)c1ccc(Br)cc1` (configuration not stated): the activation factor was 1.

Consider `COc1ccc(/C=N/NC(=O)c2ccncc2)cc1CN1CCCc2ccccc21`, for which the activation factor was 1.

`CNC(=S)Nc1ccc([N+](=O)[O-])cc1`: the activation factor was 1.

Regarding `CCCCC(=O)NCc1ccc(F)cc1`, the activation factor was 1.1. For the compound `CCn1c2ccccc2c2cc(NC(=O)COC(=O)c3cc(S(=O)(=O)N4CCCCC4)ccc3Cl)ccc21`, the activation factor is 1. Regarding `Cc1cccc(NC(=O)CN2C(=O)c3ccccc3C2=O)c1C`, the activation factor is 1.

As for `CC1=C(C)CC(C(=O)NC(C)CCc2ccccc2)C(C(=O)O)C1` (configuration not stated), the activation factor was 1.

For `CCOc1c2ccc(C(=O)NC3CCCc4ccccc43)cc2nn1CC` (configuration not stated), the activation factor is 1. As for `Cc1nc2c(C(=O)NCc3cccs3)cnn2c(C)c1Cc1ccc(F)cc1`, the activation factor was 1. Consider `O=C(Nc1ccc(C(=O)O)cc1)/C(=C/c1ccc([N+](=O)[O-])cc1)NC(=O)c1ccccc1`, for which the activation factor was 1.

Take `CCOC(=O)c1sc(/N=C/C2=C(O)CC(C)(C)CC2=O)c(C(=O)OCC)c1C`: the activation factor was 1. Regarding `C/C(=N/OC(=O)c1cccc(C(F)(F)F)c1)c1cnccn1`, the activation factor is 1. Regarding `[O-][n+]1c2c(nn1-c1ccc(Cl)c(Cl)c1)-c1nonc1CC2`, the activation factor was 1. Consider `O=C(COC(=O)CCCSc1nc2ccccc2[nH]1)Nc1ccc(Oc2ccccc2)cc1`, for which the activation factor is 1.1. On to `O=C(NNC(=S)NCc1ccco1)C(c1ccccc1)c1ccccc1`, for which the activation factor was 1. To `CCC(C)NC(=O)Cn1nc(C(F)(F)F)c2c1CCC2` (configuration not stated) belongs 1.1. As for `O=C1OC(/C=C/c2ccccc2)=NC/1=C/c1ccco1`, the activation factor was 1. Take `CN1CCN(c2ccc(NC(=O)c3ccc4c(c3)OCCO4)cc2Cl)CC1`: the activation factor is 1.1. On to `Cn1ncc(N2CCN(S(=O)(=O)c3ccc(Br)cc3)CC2)c(Cl)c1=O`, for which the activation factor is 1.1. Turning to `Cc1cccc(C)c1NC(=O)Nc1ccccc1-n1ccnc1`, the activation factor is 1.1. To `Cc1cccc(C)c1OCC(=O)NC(Cc1c[nH]c2ccccc12)C(=O)O` (configuration not stated) belongs 0.9; to `CC(Oc1cccc(NC(=O)c2cccs2)c1)C(=O)c1ccccc1` (configuration not stated), 1.

For `CCN(CC)CCCNC(=O)c1ccc2c(=O)n(Cc3ccc4c(c3)OCO4)c(=S)[nH]c2c1`, the activation factor is 1.

For the compound `COc1ccc(C(=O)NCC(=O)N/N=C/c2ccc([N+](=O)[O-])s2)cc1OC`, the activation factor was 0.9. On to `Nc1nc(NC(=O)/C=C/c2ccccc2)nn1-c1ccccc1`, for which the activation factor is 1. The same measure for `O=C(CN1CCN(Cc2ccc(F)cc2Cl)C1=O)NCc1cccs1`: 1.1; for `CN(C)C(CNC(=O)c1ccc(S(=O)(=O)NCc2ccco2)cc1)c1ccccc1` (configuration not stated): 1. For the compound `CCNc1nc(-c2cc3ccccc3o2)cs1`, the activation factor was 1.1. The same measure for `Cc1ccc(NC(=S)N(CCN2CCCCC2)Cc2ccco2)cc1C`: 1. Consider `Cc1ccc(-n2cnc3ncnc(-c4ccccc4)c32)cc1`, for which the activation factor is 1.1. In the case of `O=C(C1=C[C@H](c2coc3ccccc3c2=O)C[C@H](OCc2ccc(CO)cc2)O1)N1CCN(Cc2ccccc2)CC1`, the activation factor is 1. `O=[N+]([O-])c1cc(S(=O)(=O)CCCN2CCOCC2)ccc1F`: the activation factor was 1.

For `CCCC(=O)n1nc(NCc2ccc(OC)cc2)nc1NCc1ccc(OC)cc1`, the activation factor is 1. To `O=C(CNC(c1ccccc1)c1ccccc1)Nc1ccc(F)cc1` belongs 1. In the case of `CC1=CC2=NC(=O)CC(C)(C(=O)N(CC(=O)NC(C)(C)C)Cc3ccccc3)N2C=C1` (configuration not stated), the activation factor was 1.1. As for `Cc1cc(/C=C2/NC(=O)NC2=O)c(C)n1-c1cccnc1`, the activation factor was 1.1.

In the case of `C/C=C(\C)C(=O)NCCN1C2=NC[C@H](Cc3ccc(O)cc3)N2C[C@@H]1Cc1ccc(OC)cc1`, the activation factor is 1.1. Take `Cc1ccc(C2(C(F)(F)F)N=C3Sc4cc(C)cc(C)c4N3C(=O)N2)cc1` (configuration not stated): the activation factor is 1.

On to `Cc1ccc(O)c(-c2cc(C(=O)Nc3c(C)n(C)n(-c4ccccc4)c3=O)[nH]n2)c1`, for which the activation factor is 1. As for `Cc1cc([N+](=O)[O-])nn1CC(=O)Nc1ccc(Cc2ccncc2)cc1`, the activation factor is 1. For `COc1ccc([N+](=O)[O-])cc1NC(=O)C(C)OC(=O)C1c2ccccc2Oc2ccccc21` (configuration not stated), the activation factor is 1. For the compound `CC(Sc1nncn1C)C(=O)Nc1cc(C(F)(F)F)ccc1N1CCOCC1` (configuration not stated), the activation factor is 1. The same measure for `COc1ccc(OC)c(C2C3=C(N=c4s/c(=C\c5cccc(O)c5)c(=O)n42)c2ccccc2CC3)c1` (configuration not stated): 0.9; for `CCN(CC)c1ccc(C(=O)N/N=C(\C)c2cccc(OC)c2)cc1`: 1; for `COc1ccc(-c2nn(-c3ccccc3)cc2CN2CCCO2)c(F)c1`: 1.1.
